Measured values collected from several papers.
Compare with care: the assays were run in different laboratories.
KCNH2: Voltage-gated inwardly rectifying potassium channel KCNH2 (KCNH2, Homo sapiens, UniProt Q12809)
ABCB11: Bile salt export pump (ABCB11, Homo sapiens, UniProt O95342)

With COc1cccc(OC)c1-c1cc(C(=O)NC2(C(=O)O)C3CC4CC(C3)CC2C4)nn1-c1ccc(C(=O)N(C)CCCN(C)CCCN(C)C(=O)CN2CCN(CC(=O)[O-])CCN(CC(=O)[O-])CCN(CC(=O)[O-])CC2)cc1C(C)C.[177Lu+3] (stereo not shown) the tracer uptake was 0.09 %ID/g (HT-29; stomach; 7 days, tumour-bearing).
Cn1c(=O)c2[nH]cnc2n(C)c1=O gave an MRT(0-t) of 2.61 h (male Sprague-Dawley rat, plasma; intravenous, 22.5 mg/kg).
With COc1cc(N)c(Cl)cc1C(=O)NC1CCN(CCCOc2ccc(F)cc2)CC1OC (stereo not shown) the inhibition was 39% (KCNH2; ion current, inhibitor, patch clamp; HEK293; 10 nM, pH 7.4).
For N[C@H]1C(O)O[C@H](CO)[C@@H](O)[C@@H]1O (stereo partly shown), the viability was 97.9% (Caco-2; cell growth or viability, CCK-8; 50 mM).
The MRT(0-t) of C[C@H]1Oc2cc(cnc2N)-c2c(nn(C)c2C#N)CN(C)C(=O)c2ccc(F)cc21 is reported as 11.9 h (male Sprague-Dawley rat, plasma; oral, 50 mg/kg, single dose).
COc1nc(-c2cccc(-c3ccccc3)c2C)ccc1CNCCNC(=O)CCCCCCCCCCC(=O)N1CCN(CCNC(=O)c2cc3c(=O)n4cccc(C)c4nc3n(CCc3cccs3)c2=N)CC1 has an MRT(0-inf) of 13.6 h (male Sprague-Dawley rat, plasma; oral, 40 mg/kg).
The inhibition of CN1C[C@H](COc2nccc3c(NCc4ccco4)cc(Cl)nc23)OC1=O is reported as 7% (KCNH2; ion current, inhibitor; HEK293; 3 µM).
The inhibition of NC/C(=C\F)COc1cccc(Cn2c(=S)[nH]c(=O)c3[nH]cnc32)c1 is reported as less than 50% (ABCB11; transporter uptake, inhibitor, radiometric; 30 µM).
With CC(C)n1ncc2c(C(=O)NCC3(C)CNC3)cc(C3CC3)nc21 the CC50 was greater than 100 µM (RD; cell growth or viability, neutral red).
With CC(=O)N1CCC(C(=O)N2CCN3C(=O)c4cc(-c5ccccc5)ccc4NC(=O)C3C2)CC1 (stereo not shown) the inhibition was 56.8% (KCNH2; ion current, inhibitor, patch clamp; HEK293; 100 µM).
With NC(=O)c1ncn([C@@H]2O[C@H](CO)[C@@H](O)[C@H]2O)n1 the CC50 was 104 µM (RD; cell growth or viability, MTT).
The Tmax of CC(C)n1cc(C#N)c2cc(-n3cc(C(=O)O)cn3)ccc21 is reported as 2.75 h (human, plasma; oral, 50 mg, single dose, fasted, healthy volunteers).
COc1ccc2c(c1)CN(C(=O)CCN1CCC(Cc3ccccc3)CC1)CC[S@@+]2[O-] has a Tmax of 0 h (male human, plasma; intravenous, 0.6 mg/kg, healthy volunteers).
For CC(C)NC(=O)COc1cccc(-c2nc(Nc3ccc4[nH]ncc4c3)c3ccccc3n2)c1, the IC50 was greater than 1 µM (ABCB11; transporter uptake, inhibitor, radiometric).
O=C(COc1ccc(Cl)cc1)NC12CC(c3nnc([C@H]4C[C@@H](OC(F)(F)F)C4)o3)(C1)C2 has a Tmax of 4.03 h (human, plasma; oral, 45 mg, multiple doses, once daily, steady state, healthy volunteers).
The inhibition of CCOC(=O)C1=C(CN2CCC[C@@H]2C(=O)Nc2ccc(B(O)O)cc2)NC(c2nccs2)=N[C@H]1c1ccc(F)cc1Br is reported as 83% (KCNH2; ion current, inhibitor, patch clamp; HEK293; 30 µM, pH 7.4).
